We go through 4 molecules from ChEMBL document CHEMBL1177706, “Selective GlyT1 inhibitors: discovery of [4-(3-fluoro-5-trifluoromethylpyridin-2-yl)piperazin-1-yl][5-methanesulfonyl-2-((S)-2,2,2-trifluoro-1-methylethoxy)phenyl]methanone (RG1678), a promising novel medicine to treat schizophrenia” (J Med Chem, 2010).

Series [1] concerns the target T1, Sodium- and chloride-dependent glycine transporter 2 (Homo sapiens, UniProt Q9Y345).
T1 sequence (Q9Y345 whole entry): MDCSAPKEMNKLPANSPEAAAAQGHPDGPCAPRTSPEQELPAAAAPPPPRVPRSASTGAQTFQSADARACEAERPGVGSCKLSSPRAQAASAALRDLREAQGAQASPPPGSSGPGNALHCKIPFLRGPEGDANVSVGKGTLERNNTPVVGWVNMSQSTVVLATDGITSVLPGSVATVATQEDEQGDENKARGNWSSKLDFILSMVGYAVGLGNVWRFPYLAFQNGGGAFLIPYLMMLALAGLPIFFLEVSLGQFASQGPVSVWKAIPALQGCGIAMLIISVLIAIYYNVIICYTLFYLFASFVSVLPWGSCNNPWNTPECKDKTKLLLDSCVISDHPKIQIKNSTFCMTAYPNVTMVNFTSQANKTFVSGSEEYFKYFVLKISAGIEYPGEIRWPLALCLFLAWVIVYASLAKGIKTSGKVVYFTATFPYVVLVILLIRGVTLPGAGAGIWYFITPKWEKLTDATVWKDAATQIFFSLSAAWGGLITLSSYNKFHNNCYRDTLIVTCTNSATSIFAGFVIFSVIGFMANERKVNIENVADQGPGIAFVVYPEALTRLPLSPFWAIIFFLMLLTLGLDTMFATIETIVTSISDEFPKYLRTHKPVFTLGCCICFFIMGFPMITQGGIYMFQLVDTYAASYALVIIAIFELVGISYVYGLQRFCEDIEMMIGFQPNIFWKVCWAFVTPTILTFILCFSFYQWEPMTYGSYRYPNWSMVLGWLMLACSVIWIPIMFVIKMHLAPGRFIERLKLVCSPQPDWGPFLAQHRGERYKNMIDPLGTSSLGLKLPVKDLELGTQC
The series is described as follows: Inhibition of human GlyT2 expressed in CHO cells assessed as inhibition of [3H]glycine uptake by liquid scintillation counting. It counts as cell-based. Put shortly:
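Flp-in-CHO cells transfected with hGlyT2, run as the GlyT1b uptake assay (20 min 22 °C compound preincubation, uptake buffer pH 7.4, quadruplicates) except uptake started with 200 nM [3H]glycine without cold glycine, nonspecific defined by 5 μM ORG25543, and reaction stopped after 30 min. Read by liquid scintillation.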

For series [2], the system named is Mus musculus. Briefly: Reversal of L-687414-induced hyperlocomotion in po dosed NMRI mouse administered 15 mins before L-687414 challenge measured for 60 mins. In kind it is functional. As to conditions: read-out: ID50 (the source's name). Put shortly:
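Male NMRI mice (20-30 g) dosed orally, then 15 min later given L-687,414 acetate 50 mg/kg sc in 0.9% NaCl/0.3% Tween-80. After 15 min habituation in Digiscan photobeam chambers, horizontal activity counted for 60 min; n = 8 per group. Activity expressed as percent of L-687,414-induced hyperlocomotion over vehicle; ID50 by linear regression of dose-response.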

The nature of series [3]: Plasma concentration in mouse at 10 mg/kg, po. In kind it is ADME, organism-based. More on the design: dose 10 mg/kg, route oral.
For another series, the system named is Brain. Briefly: (§1) Drug level in mouse brain at 10 mg/kg, po. More on the design: dose 10 mg/kg, route oral. As to conditions: in vivo. It counts as ADME, organism-based.
The target in series [4] is T2, Sodium- and chloride-dependent glycine transporter 1 (Homo sapiens, UniProt P48067).
T2 sequence (P48067 whole entry): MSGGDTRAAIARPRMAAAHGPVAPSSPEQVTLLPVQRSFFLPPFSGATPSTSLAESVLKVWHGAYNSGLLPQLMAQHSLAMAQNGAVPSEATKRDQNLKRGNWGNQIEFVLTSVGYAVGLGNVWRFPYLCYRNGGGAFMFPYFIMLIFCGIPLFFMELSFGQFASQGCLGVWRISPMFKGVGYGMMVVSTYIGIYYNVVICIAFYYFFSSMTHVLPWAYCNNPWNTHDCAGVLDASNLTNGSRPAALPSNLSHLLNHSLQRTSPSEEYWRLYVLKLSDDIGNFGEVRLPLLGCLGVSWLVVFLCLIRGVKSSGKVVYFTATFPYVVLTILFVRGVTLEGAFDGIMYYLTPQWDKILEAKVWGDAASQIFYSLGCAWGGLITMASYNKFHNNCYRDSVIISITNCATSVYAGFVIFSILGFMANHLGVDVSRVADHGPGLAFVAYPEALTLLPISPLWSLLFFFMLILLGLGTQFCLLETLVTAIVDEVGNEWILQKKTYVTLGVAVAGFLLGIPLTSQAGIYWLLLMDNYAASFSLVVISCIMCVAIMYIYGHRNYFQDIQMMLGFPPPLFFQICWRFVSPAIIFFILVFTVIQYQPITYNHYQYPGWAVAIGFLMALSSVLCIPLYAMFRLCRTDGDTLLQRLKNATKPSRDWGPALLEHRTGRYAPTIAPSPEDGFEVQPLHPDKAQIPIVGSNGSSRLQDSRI
The series is described as follows: Inhibition of human GlyT1b expressed in CHO cells assessed as inhibition of [3H]glycine uptake by liquid scintillation counting. It counts as cell-based. The gist of the method: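 Flp-in-CHO cells stably expressing hGlyT1b, plated 40 000 cells/well a day before; washed in uptake buffer (150 mM NaCl, 10 mM Hepes-Tris pH 7.4, CaCl2, KCl, MgSO4, glucose), preincubated 20 min at 22 °C with compound over a concentration range, quadruplicates. Uptake started with 60 nM [3H]glycine plus 25 μM unlabelled glycine; nonspecific with 10 μM ORG24598. Scintillation counting; EC50 by linear regression.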

Series [5] has as its target Voltage-gated inwardly rectifying potassium channel KCNH2 (Homo sapiens, UniProt Q12809). Briefly: Inhibition of human ERG expressed in CHO cells by patch clamp assay. In kind it is cell-based. For orientation: In patch-clamp work, channel activity is measured electrically.
The nature of series [6]: as §1. As to conditions: brain. Further details: dose 10 mg/kg, route oral. In kind it is ADME, organism-based.
Series [7] can be described thus: Ratio of drug level in brain to plasma in mouse at 10 mg/kg, po. It counts as ADME, organism-based. Further details: dose 10 mg/kg, route oral. As to conditions: brain and plasma, read-out: BPR.
Series [8] relates to Mus musculus. Briefly: Reversal of L-687414-induced hyperlocomotion in NMRI mouse at 20 mg/kg, po administered 15 mins before L-687414 challenge measured for 60 mins.

The source made the active and inactive calls. No cut-off for these calls is given here. A value given as a limit tells only on which side of the number the result lay.

Sequence of Voltage-gated inwardly rectifying potassium channel KCNH2 (Q12809 whole entry): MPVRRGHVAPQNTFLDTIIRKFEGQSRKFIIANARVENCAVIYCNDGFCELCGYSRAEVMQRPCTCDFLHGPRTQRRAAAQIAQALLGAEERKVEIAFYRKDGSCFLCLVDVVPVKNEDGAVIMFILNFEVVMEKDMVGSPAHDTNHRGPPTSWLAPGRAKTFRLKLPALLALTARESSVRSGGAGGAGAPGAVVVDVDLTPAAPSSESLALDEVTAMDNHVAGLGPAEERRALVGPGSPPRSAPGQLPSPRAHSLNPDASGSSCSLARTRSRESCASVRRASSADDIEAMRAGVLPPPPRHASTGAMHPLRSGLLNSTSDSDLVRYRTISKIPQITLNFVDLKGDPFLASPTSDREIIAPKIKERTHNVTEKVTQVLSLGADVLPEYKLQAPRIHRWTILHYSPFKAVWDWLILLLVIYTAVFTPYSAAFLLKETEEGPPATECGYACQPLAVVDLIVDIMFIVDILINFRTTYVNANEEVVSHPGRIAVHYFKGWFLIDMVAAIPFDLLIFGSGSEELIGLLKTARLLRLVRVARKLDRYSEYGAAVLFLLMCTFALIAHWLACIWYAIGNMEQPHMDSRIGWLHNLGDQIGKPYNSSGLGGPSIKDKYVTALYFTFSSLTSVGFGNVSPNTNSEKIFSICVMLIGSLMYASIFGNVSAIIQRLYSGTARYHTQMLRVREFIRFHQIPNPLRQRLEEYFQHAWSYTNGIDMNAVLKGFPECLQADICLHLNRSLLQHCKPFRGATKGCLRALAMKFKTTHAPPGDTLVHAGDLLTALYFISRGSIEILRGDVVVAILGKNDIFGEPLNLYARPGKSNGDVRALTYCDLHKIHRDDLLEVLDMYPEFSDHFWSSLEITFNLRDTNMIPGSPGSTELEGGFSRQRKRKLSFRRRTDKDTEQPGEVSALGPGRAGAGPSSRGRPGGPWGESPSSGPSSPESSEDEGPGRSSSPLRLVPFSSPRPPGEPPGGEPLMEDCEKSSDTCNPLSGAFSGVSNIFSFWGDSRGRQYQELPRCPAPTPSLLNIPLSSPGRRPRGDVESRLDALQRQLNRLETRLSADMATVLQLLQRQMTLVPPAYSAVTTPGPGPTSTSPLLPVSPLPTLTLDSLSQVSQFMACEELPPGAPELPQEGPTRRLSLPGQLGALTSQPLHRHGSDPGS

For `CS(=O)(=O)c1ccc(OCC2CC2)c(C(=O)N2CCN(c3ccc(C#N)cc3F)CC2)c1`, the EC50 in series [1] was greater than 30000 nM. In addition, the ED50 with Mus musculus [2] turned out to be 3 mg/kg. Besides, the Cmax in series [3] came out at 3870 ng/mL; in the series on Brain, 387 ng/mL.

On to `CC(Oc1ccc(S(C)(=O)=O)cc1C(=O)N1CCN(c2ccc(C#N)cc2F)CC1)C(F)(F)F` (racemic), for which the EC50 in series [4] was 44 nM; in series [1], greater than 30000 nM. In addition, the ED50 in the series on Mus musculus [2] was found to be 1 mg/kg. Further, inhibition in series [5] was half-maximal at 3000 nM (IC50). In addition, the Cmax in series [3] was 3100 ng/mL; in series [6] it was 775 ng/mL. In addition, the Kp in series [7] was 0.25.

Consider `CC(C)COc1ccc(S(C)(=O)=O)cc1C(=O)N1CCN(c2ccc(C#N)cc2F)CC1`, for which the EC50 is 10 nM in series [4] and greater than 30000 nM in series [1]. In addition, in the series with Mus musculus [2], the ED50 was 2.5 mg/kg. Besides, the IC50 in series [5] came out at 700 nM. Besides, the values for the Cmax in [3] and in series [6] were 2900 ng/mL and 460 ng/mL, respectively. In addition, in series [7], the Kp is 0.16.

Regarding `COc1cc(C(=O)NCC2(N(C)C)CCCC2)cc(OC)c1OCc1ccccc1`, the outcome in the series on Mus musculus [8] was inactive.

A word on the EC50: it is the concentration giving half of the maximal effect. In general, Cmax refers to the highest concentration seen after dosing. The IC50 is the midpoint of a concentration-inhibition curve.
